Molecular target: not listed separately
Experiment: Displacement of [3H]prazosin from alpha-1-adrenoceptor in Wistar rat cerebral cortex membrane
Assay type: tissue-based
Summary of the method: (§1)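 Rat brain homogenised in ice-cold 50 mM Tris–HCl pH 7.6, centrifuged twice at 20,000g for 20 min at 0–4 °C. Membranes incubated with [3H]prazosin 0.2 nM (α1) or [3H]clonidine 2 nM (α2) and 7–8 test concentrations (10^-11–10^-4 M). Filter-bound radioactivity counted by liquid scintillation; duplicates; curve-fitted, Ki by Cheng–Prusoff.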

Point of comparison: `O=c1ccc(-n2ccnc2)nn1CCCN1CCN(c2ccccc2Cl)CC1`, Ki 0.2 nM. Against it:
- CCOc1ccccc1N1CCN(CCCCCn2ncc(N3CCN(CCOc4ccccc4OC)CC3)c(Cl)c2=O)CC1 — 4-fold lower, 0.05 nM
- COc1ccccc1N1CCN(CCCN2C(=O)C3C(c4ccccc4N3C)N(C)C2=O)CC1 (stereo not given) — 2-fold lower, 0.1 nM
- COc1ccccc1N1CCN(CCN2C(=O)C3Sc4ccccc4C3N=C2C)CC1 (stereo not given) — 2.5-fold higher, 0.5 nM
- CCOc1ccccc1OCCN1CCN(c2cnn(CCCN3CCN(c4ccccc4OCC)CC3)c(=O)c2Cl)CC1 — 4-fold lower, 0.05 nM
- COc1ccccc1OCCN1CCN(c2cnn(CCCN3CCN(c4ccccc4OC(C)C)CC3)c(=O)c2Cl)CC1 — 4-fold lower, 0.05 nM
- CCOc1ccccc1OCCN1CCN(c2cnn(CCCCCCCN3CCN(c4ccccc4OCC)CC3)c(=O)c2Cl)CC1 — 4-fold lower, 0.05 nM
- CCOc1ccccc1N1CCN(CCCCn2ncc(N3CCN(CCOc4ccccc4OC)CC3)c(Cl)c2=O)CC1 — 4-fold lower, 0.05 nM
- COc1ccccc1N1CCN(CCCN2C(=O)NC3c4ccccc4NC3C2=O)CC1 (stereo not given) — 2-fold lower, 0.1 nM
- COC(=O)CN1C(=O)N(CC(O)CN2CCN(c3ccccc3OC)CC2)C(c2ccccc2)(c2ccccc2)C1=O (stereo not given) — 990-fold higher, 198 nM
- CCOc1ccccc1OCCN1CCN(c2cnn(CCCN3CCN(c4ccccc4OC(C)C)CC3)c(=O)c2Cl)CC1 — 4-fold lower, 0.05 nM
- COC(=O)C(C)N1C(=O)N(CC(O)CN2CCN(c3ccccc3OC)CC2)C(c2ccccc2)(c2ccccc2)C1=O (stereo not given) — 520-fold higher, 104 nM
- COc1ccccc1N1CCN(CCN2C(=O)C3Nc4ccccc4C3N=C2C)CC1 (stereo not given) — 2.5-fold higher, 0.5 nM
- COc1ccccc1N1CCN(C(C)CCN2C(=O)NC3c4ccccc4N(C)C3C2=O)CC1 (stereo not given) — 2-fold lower, 0.1 nM
- COc1ccc(Cl)cc1N1CCN(CCN2C(=O)C3Nc4ccccc4C3N=C2C)CC1 (stereo not given) — 2.5-fold higher, 0.5 nM
- COc1ccccc1N1CCN(CCN2C(=O)NC3c4ccccc4OC3C2=O)CC1 (stereo not given) — 2-fold lower, 0.1 nM
- COc1ccccc1N1CCN(C(C)CN2C(=O)C3C(c4ccccc4N3C)N(C)C2=O)CC1 (stereo not given) — 2-fold lower, 0.1 nM
- COc1ccccc1OCCN1CCN(c2cnn(CCCCCCN3CCN(c4ccccc4OC)CC3)c(=O)c2Cl)CC1 — 4-fold lower, 0.05 nM
- COc1ccccc1N1CCN(C(C)CCN2C(=O)NC3c4ccccc4OC3C2=O)CC1 (stereo not given) — 2-fold lower, 0.1 nM
- COc1ccccc1N1CCN(CCCN2C(=O)C3Sc4ccccc4C3N(C)C2=O)CC1 (stereo not given) — 2-fold lower, 0.1 nM
- COc1ccccc1N1CCN(CCN2C(=O)C3Sc4ccccc4C3N(C)C2=O)CC1 (stereo not given) — 2-fold lower, 0.1 nM
- COc1ccccc1N1CCN(C(C)CCN2C(=O)NC3c4ccccc4SC3C2=O)CC1 (stereo not given) — 2-fold lower, 0.1 nM
- COc1ccccc1N1CCN(C(C)CN2C(=O)C3Nc4ccccc4C3N(C)C2=O)CC1 (stereo not given) — 2-fold lower, 0.1 nM
- COc1ccccc1N1CCN(CCCCCCCn2ncc(N3CCN(CC4COc5ccccc5O4)CC3)c(Cl)c2=O)CC1 (stereo not given) — 4-fold lower, 0.05 nM
- COc1ccccc1N1CCN(C(C)CCN2C(=O)NC3c4ccccc4NC3C2=O)CC1 (stereo not given) — 2-fold lower, 0.1 nM
- COc1ccccc1N1CCN(CCCN2C(=O)C3Nc4ccccc4C3N(C)C2=O)CC1 (stereo not given) — 2-fold lower, 0.1 nM
- COc1ccccc1OCCN1CCN(c2cnn(CCCCN3CCN(c4ccccc4OC(C)C)CC3)c(=O)c2Cl)CC1 — 4-fold lower, 0.05 nM
- COc1ccccc1OCCN1CCN(c2cnn(CCCCCCCN3CCN(c4ccccc4OC(C)C)CC3)c(=O)c2Cl)CC1 — 4-fold lower, 0.05 nM
- CCOc1ccccc1OCCN1CCN(c2cnn(CCCCCCN3CCN(c4ccccc4OCC)CC3)c(=O)c2Cl)CC1 — 4-fold lower, 0.05 nM
- CCOc1ccccc1OCCN1CCN(c2cnn(CCCCCN3CCN(c4ccccc4OC(C)C)CC3)c(=O)c2Cl)CC1 — 4-fold lower, 0.05 nM
- COc1ccccc1N1CCN(CCN2C(=O)NC3c4ccccc4NC3C2=O)CC1 (stereo not given) — 2-fold lower, 0.1 nM
- CCOc1ccccc1N1CCN(CCCCCCCn2ncc(N3CCN(CCOc4ccccc4OC)CC3)c(Cl)c2=O)CC1 — 4-fold lower, 0.05 nM
- CCOc1ccccc1OCCN1CCN(c2cnn(CCN3CCN(c4ccccc4OC(C)C)CC3)c(=O)c2Cl)CC1 — 4-fold lower, 0.05 nM
- COc1ccccc1N1CCN(C(C)CN2C(=O)NC3c4ccccc4NC3C2=O)CC1 (stereo not given) — 2-fold lower, 0.1 nM
- CCOc1ccccc1N1CCN(CCn2ncc(N3CCN(CCOc4ccccc4OC)CC3)c(Cl)c2=O)CC1 — 4-fold lower, 0.05 nM
- CCOc1ccccc1N1CCN(CCCn2ncc(N3CCN(CCOc4ccccc4OC)CC3)c(Cl)c2=O)CC1 — 4-fold lower, 0.05 nM
- COc1ccccc1OCCN1CCN(c2cnn(CCN3CCN(c4ccccc4OC)CC3)c(=O)c2Cl)CC1 — 4-fold lower, 0.05 nM
- COc1ccccc1N1CCN(CCN2C(=O)NC3c4ccccc4SC3C2=O)CC1 (stereo not given) — 2-fold lower, 0.1 nM
- COc1ccccc1N1CCN(C(C)CCN2C(=O)C3Sc4ccccc4C3N(C)C2=O)CC1 (stereo not given) — 2-fold lower, 0.1 nM
- COc1ccccc1N1CCN(CCN2C(=O)C3C(c4ccccc4N3C)N(C)C2=O)CC1 (stereo not given) — 2-fold lower, 0.1 nM
- COc1ccccc1N1CCN(CCCCCCn2nc(-n3ccc4ccccc43)ccc2=O)CC1 — the same, 0.2 nM
- CCOc1ccccc1OCCN1CCN(c2cnn(CCCCCCN3CCN(c4ccccc4OC)CC3)c(=O)c2Cl)CC1 — 4-fold lower, 0.05 nM
- COc1ccccc1N1CCN(C(C)CCN2C(=O)C3Nc4ccccc4C3N(C)C2=O)CC1 (stereo not given) — 2-fold lower, 0.1 nM
- COc1ccccc1OCCN1CCN(c2cnn(CCCCCCCN3CCN(c4ccccc4OC)CC3)c(=O)c2Cl)CC1 — 4-fold lower, 0.05 nM
- CCOc1ccccc1OCCN1CCN(c2cnn(CCCCN3CCN(c4ccccc4OCC)CC3)c(=O)c2Cl)CC1 — 4-fold lower, 0.05 nM
- COc1ccccc1OCCN1CCN(c2cnn(CCCCN3CCN(c4ccccc4OC)CC3)c(=O)c2Cl)CC1 — 4-fold lower, 0.05 nM
- COc1ccccc1N1CCN(CCCN2C(=O)NC3c4ccccc4OC3C2=O)CC1 (stereo not given) — 2-fold lower, 0.1 nM
- COc1ccccc1OCCN1CCN(c2cnn(CCN3CCN(c4ccccc4OC(C)C)CC3)c(=O)c2Cl)CC1 — 4-fold lower, 0.05 nM
- COc1ccccc1N1CCN(C(C)CN2C(=O)C3Sc4ccccc4C3N(C)C2=O)CC1 (stereo not given) — 2-fold lower, 0.1 nM
- COc1ccccc1N1CCN(C(C)CCN2C(=O)C3C(c4ccccc4N3C)N(C)C2=O)CC1 (stereo not given) — 2-fold lower, 0.1 nM
- COc1ccccc1N1CCN(C(C)CN2C(=O)NC3c4ccccc4OC3C2=O)CC1 (stereo not given) — 2-fold lower, 0.1 nM
- COc1ccccc1N1CCN(CCN2C(=O)NC3c4ccccc4N(C)C3C2=O)CC1 (stereo not given) — 2-fold lower, 0.1 nM
- COc1ccccc1OCCN1CCN(c2cnn(CCCN3CCN(c4ccccc4OC)CC3)c(=O)c2Cl)CC1 — 4-fold lower, 0.05 nM
- COc1ccccc1OCCN1CCN(c2cnn(CCCCCCN3CCN(c4ccccc4OC(C)C)CC3)c(=O)c2Cl)CC1 — 4-fold lower, 0.05 nM
- COc1ccccc1N1CCN(CCN2C(=O)C3Nc4ccccc4C3N(C)C2=O)CC1 (stereo not given) — 2-fold lower, 0.1 nM
- COc1ccccc1N1CCN(C(C)CCN2C(=O)C3Oc4ccccc4C3N(C)C2=O)CC1 (stereo not given) — 2-fold lower, 0.1 nM
- COc1ccccc1N1CCN(CCN2C(=O)C3Oc4ccccc4C3N(C)C2=O)CC1 (stereo not given) — 2-fold lower, 0.1 nM
- CCOc1ccccc1OCCN1CCN(c2cnn(CCCCN3CCN(c4ccccc4OC(C)C)CC3)c(=O)c2Cl)CC1 — 4-fold lower, 0.05 nM
- COc1ccccc1N1CCN(C(C)CN2C(=O)C3Oc4ccccc4C3N(C)C2=O)CC1 (stereo not given) — 2-fold lower, 0.1 nM
- CCOc1ccccc1OCCN1CCN(c2cnn(CCCCCCCN3CCN(c4ccccc4OC(C)C)CC3)c(=O)c2Cl)CC1 — 4-fold lower, 0.05 nM
- COc1ccc(Cl)cc1N1CCN(CCN2C(=O)C3Sc4ccccc4C3N=C2C)CC1 (stereo not given) — 2.5-fold higher, 0.5 nM
- CCOc1ccccc1OCCN1CCN(c2cnn(CCCCCN3CCN(c4ccccc4OCC)CC3)c(=O)c2Cl)CC1 — 4-fold lower, 0.05 nM
- COc1ccccc1N1CCN(CCCN2C(=O)NC3c4ccccc4N(C)C3C2=O)CC1 (stereo not given) — 2-fold lower, 0.1 nM
- CCOc1ccccc1OCCN1CCN(c2cnn(CCCCN3CCN(c4ccccc4OC)CC3)c(=O)c2Cl)CC1 — 4-fold lower, 0.05 nM
- COc1ccccc1OCCN1CCN(c2cnn(CCCCCN3CCN(c4ccccc4OC(C)C)CC3)c(=O)c2Cl)CC1 — 4-fold lower, 0.05 nM
- COc1cc2nc(N3CCN(C(=O)c4ccco4)CC3)nc(N)c2cc1OC [PRAZOSIN] — within 1.5-fold, 0.24 nM
- COc1ccccc1N1CCN(CCCN2C(=O)C3Oc4ccccc4C3N(C)C2=O)CC1 (stereo not given) — 2-fold lower, 0.1 nM
- CCOc1ccccc1OCCN1CCN(c2cnn(CCCN3CCN(c4ccccc4OC)CC3)c(=O)c2Cl)CC1 — 4-fold lower, 0.05 nM
- COc1ccccc1N1CCN(C(C)CN2C(=O)NC3c4ccccc4SC3C2=O)CC1 (stereo not given) — 2-fold lower, 0.1 nM
- COc1ccccc1N1CCN(CCCCCCCn2nc(-n3ccc4ccccc43)ccc2=O)CC1 — the same, 0.2 nM
- COc1ccccc1N1CCN(CCCN2C(=O)NC3c4ccccc4SC3C2=O)CC1 (stereo not given) — 2-fold lower, 0.1 nM
- COc1ccccc1N1CCN(CCCn2nc(-n3ccnc3)ccc2=O)CC1 — the same, 0.2 nM
- CCOc1ccccc1OCCN1CCN(c2cnn(CCN3CCN(c4ccccc4OC)CC3)c(=O)c2Cl)CC1 — 4-fold lower, 0.05 nM
- CCOc1ccccc1N1CCN(CCCCCCn2ncc(N3CCN(CCOc4ccccc4OC)CC3)c(Cl)c2=O)CC1 — 4-fold lower, 0.05 nM
- CCOc1ccccc1OCCN1CCN(c2cnn(CCCCCCCN3CCN(c4ccccc4OC)CC3)c(=O)c2Cl)CC1 — 4-fold lower, 0.05 nM
- O=c1ccc(-n2cnc3ccccc32)nn1CCCCCCCN1CCN(c2ccccc2Cl)CC1 — the same, 0.2 nM
- COc1ccccc1N1CCN(CCCCCn2nc(-n3ccnc3)ccc2=O)CC1 — the same, 0.2 nM
- CCOc1ccccc1OCCN1CCN(c2cnn(CCCCCN3CCN(c4ccccc4OC)CC3)c(=O)c2Cl)CC1 — 4-fold lower, 0.05 nM
- CCOc1ccccc1OCCN1CCN(c2cnn(CCN3CCN(c4ccccc4OCC)CC3)c(=O)c2Cl)CC1 — 4-fold lower, 0.05 nM
- COc1ccccc1OCCN1CCN(c2cnn(CCCCCN3CCN(c4ccccc4OC)CC3)c(=O)c2Cl)CC1 — 4-fold lower, 0.05 nM
- COc1ccccc1N1CCN(C(C)CN2C(=O)NC3c4ccccc4N(C)C3C2=O)CC1 (stereo not given) — 2-fold lower, 0.1 nM
- CCOc1ccccc1OCCN1CCN(c2cnn(CCCCCCN3CCN(c4ccccc4OC(C)C)CC3)c(=O)c2Cl)CC1 — 4-fold lower, 0.05 nM

System: not listed separately
Experiment: Antagonist activity at alpha-1-adrenoceptor in Wistar rat thoracic aorta assessed as inhibition of phenylephrine-induced contraction
Assay type: functional, tissue-based
Summary of the method: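 Male Wistar rats (200–350 g), thiopental 75 mg/kg ip; endothelium-denuded thoracic aorta rings (~4 mm) in Krebs–Henseleit, 37 °C, pH 7.4, O2/CO2 19:1. Cumulative phenylephrine curves (3·10^-9–3·10^-6 M) before and after 20 min with one of 3–4 antagonist concentrations per ring; 60 min recovery between curves.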

Point of comparison: `COC(=O)C(C)N1C(=O)N(CC(O)CN2CCN(c3ccccc3OC)CC2)C(c2ccccc2)(c2ccccc2)C1=O` (stereo not given), pKb 7.084. Against it:
- CCOc1ccccc1N1CCN(CC(O)CN2C(=O)N(C)C(=O)C2(c2ccccc2)c2ccccc2)CC1 (stereo not given) — within 0.2 log units, 7.022

Species on record: Rattus norvegicus
Experiment: Selectivity of Ki for alpha-2-adrenoceptor to Ki for alpha-1-adrenoceptor in Wistar rat cerebral cortex membrane
Assay type: tissue-based

Point of comparison: `COC(=O)C(C)N1C(=O)N(CC(O)CN2CCN(c3ccccc3OC)CC2)C(c2ccccc2)(c2ccccc2)C1=O` (stereo not given), Ratio Ki 4.32. Against it:
- COC(=O)CN1C(=O)N(CC(O)CN2CCN(c3ccccc3OC)CC2)C(c2ccccc2)(c2ccccc2)C1=O (stereo not given) — lower, 4.04
- CCOc1ccccc1N1CCN(CC(O)CN2C(=O)N(C)C(=O)C2(c2ccccc2)c2ccccc2)CC1 (stereo not given) — higher, 4.4

Molecular target: not listed separately
Experiment: Displacement of [3H]clonidine from alpha-2-adrenoceptor in Wistar rat cerebral cortex membrane
Assay type: tissue-based
Summary of the method: as §1

Point of comparison: `COC(=O)C(C)N1C(=O)N(CC(O)CN2CCN(c3ccccc3OC)CC2)C(c2ccccc2)(c2ccccc2)C1=O` (stereo not given), Ki 449 nM. Against it:
- COC(=O)CN1C(=O)N(CC(O)CN2CCN(c3ccccc3OC)CC2)C(c2ccccc2)(c2ccccc2)C1=O (stereo not given) — 1.8-fold higher, 800 nM
- CCOc1ccccc1N1CCN(CC(O)CN2C(=O)N(C)C(=O)C2(c2ccccc2)c2ccccc2)CC1 (stereo not given) — within 1.5-fold, 535 nM
